Experimental data: ChEMBL document CHEMBL1121793, “Biological effects of modified colchicines. Improved preparation of 2-demethylcolchicine, 3-demethylcolchicine, and (+)-colchicine and reassignment of the position of the double bond in dehydro-7-deacetamidocolchicines” (J Med Chem, 1981)
Active and inactive are the calls of the source. The rule behind the calls is not given here.

Key:
P388 [1] = details: Mus musculus
P388 [2] = experiment: The compound was tested for its potency against lymphocytic leukemia P388 screen in mice.; assay type: functional, Mus musculus
[3] = (§1) Toxicity found after a single im injection. The total number of deaths were counted after 7 days and LD50 was determined by probit analysis.; assay type: organism-based; details: mouse, in vivo, read-out: Toxicity
How it was run: (§2)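 NIH general purpose mice (ca. 20 g), ten per dose level, usually ≥5 dose levels; single im injection in Emulphor EL-620 mixture, vehicle-only group of ten as control. Survivors counted at day 7; LD50 with 95% confidence interval by probit analysis, converted to μmol/kg.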

Mus musculus [4] = species: Mus musculus; experiment: Dose of compound which caused an average weight loss >3g in a set of mice or the death of one or more of the mice in the set in the P388 NCI screen; assay type: functional
How it was run: (§3)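 P388 leukemia-bearing mice, 20–22 g; one im injection daily for 9 days, compound in hydroxypropylcellulose suspension or aqueous solution. Toxic dose = lowest dose level at which ≥1 mouse died on or by day 5, or group mean weight loss >3 g; converted to μmol/kg.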

P388 [5] = experiment: The compound was tested for its potency against lymphocytic leukemia P388 screen in mice; Inactive.; assay type: functional, cell-based; details: Mus musculus
Mus musculus [6] = species: Mus musculus; experiment: Dose of compound which caused an average weight loss >3g in a set of mice or the death of one or more of the mice in the set in the P388 NCI screen.; assay type: functional
How it was run: as §3

Mus musculus [7] = experiment: Toxicity found after a single im injection. The total number of deaths were counted after 7 days and LD50 was determined by probit analysis; 6.4-11.8; assay type: functional
How it was run: as §2

Mus musculus [8] = experiment: Toxicity found after a single im injection. The total number of deaths were counted after 7 days and LD50 was determined by probit analysis; 101.5-317.8; assay type: functional
How it was run: as §2

Mus musculus [9] = experiment: Toxicity found after a single im injection. The total number of deaths were counted after 7 days and LD50 was determined by probit analysis; 2.5-4.0; assay type: functional
How it was run: as §2

Mus musculus [10] = experiment: Toxicity found after a single im injection. The total number of deaths were counted after 7 days and LD50 was determined by probit analysis; 28.6-63.9; assay type: functional
How it was run: as §2

Mus musculus [11] = experiment: Toxicity found after a single im injection. The total number of deaths were counted after 7 days and LD50 was determined by probit analysis; 0.9-1.3; assay type: functional
How it was run: as §2

Mus musculus [12] = experiment: Toxicity found after a single im injection. The total number of deaths were counted after 7 days and LD50 was determined by probit analysis; 2.4-5.1; assay type: functional
How it was run: as §2

Mus musculus [13] = experiment: Toxicity found after a single im injection. The total number of deaths were counted after 7 days and LD50 was determined by probit analysis; 82.9-163.4; assay type: functional
How it was run: as §2

Mus musculus [14] = experiment: as §1; assay type: functional
How it was run: as §2

SMILES	Potency (P388 [1])	Potency (P388 [2]) [µM/kg]	Toxicity (Mus musculus [6]) [µM/kg]	other results
CN[C@H]1CCc2cc(OC)c(OC)c(OC)c2-c2ccc(=O)c(O)cc21	inactive	–	–	–
COc1cc2c(c(OC)c1OC)-c1ccc(OC)c(=O)cc1[C@@H](N(C)Cc1ccccc1O)CC2 [SPECIOSINE]	–	22	–	LD50 at 168 h [3]: 296 µmol/kg; Toxicity (Mus musculus [4]): 83.9 µM/kg
COc1cc2c(c(OC)c1OC)-c1ccc(=O)c(OC)cc1[C@@H](N(C)C)CC2	–	–	–	Potency (P388 [5]): inactive
CN[C@H]1CCc2cc(OC)c(OC)c(OC)c2-c2ccc(OC)c(=O)cc21 [DEMECOLCINE]	–	10.8	21.6	–
COc1cc2c(c(OC)c1OC)-c1ccc(OC)c(=O)cc1[C@@H](N(C)C(=O)C(F)(F)F)CC2	–	1.5	5.4	Toxicity (Mus musculus [7]): 8.8 µM/kg
COc1cc2c(c(OC)c1OC)-c1ccc(OC)c(=O)cc1C(=O)CC2	–	9.6	28.1	–
COC1=CC=C2C(=C(NC(C)=O)CCc3cc(OC)c(OC)c(OC)c32)CC1=O	inactive	–	–	–
COc1cc2c(c(OC)c1OC)-c1ccc(=O)c(OC)cc1[C@@H](N(C)C=O)CC2	inactive	–	–	–
COc1cc2c(c(OC)c1OC)-c1ccc(OC)c(=O)cc1[C@@H](N(C)C)CC2	–	68	–	LD50 at 168 h [3]: 520 µmol/kg; Toxicity (Mus musculus [4]): 51.9 µM/kg
COc1cc2c(c(O)c1OC)-c1ccc(SC)c(=O)cc1[C@@H](NC(C)=O)CC2	inactive	–	–	–
COc1cc2c(c(OC)c1OC)-c1ccc(OC)c(=O)cc1[C@@H](N(C)C=O)CC2	–	1.7	6.3	Toxicity (Mus musculus [8]): 179.7 µM/kg
COc1cc2c(c(OC)c1OC)-c1ccc(OC)c(=O)cc1[C@@H](NC(C)=O)CC2 [COLCHICINE]	–	0.4	2.5	Toxicity (Mus musculus [9]): 3 µM/kg
COc1cc2c(c(OC)c1OC)-c1ccc(=O)c(OC)cc1CC=C2	–	–	–	Potency (P388 [5]): inactive
COc1cc2c(c(OC)c1O)-c1ccc(OC)c(=O)cc1[C@@H](NC(C)=O)CC2 [2-DESMETHYLCOLCHICIN]	–	13.8	51.9	Toxicity (Mus musculus [10]): 42.9 µM/kg
COc1c(O[C@H]2O[C@H](CO)[C@@H](O)[C@H](O)[C@H]2O)cc2c(c1OC)-c1ccc(OC)c(=O)cc1C(NC(C)=O)CC2 (some centres not stated)	inactive	–	–	–
COc1cc2c(c(OC)c1OC)-c1ccc(=O)c(OC)cc1[C@@H](N(C)C(C)=O)CC2	inactive	–	–	–
COc1cc2c(c(OC)c1OC)-c1ccc(OC)c(=O)cc1[C@@H](NC(=O)C(F)(F)F)CC2	–	0.4	0.9	Toxicity (Mus musculus [11]): 1.1 µM/kg
COc1cc2c(c(OC)c1OC)-c1ccc(=O)c(OC)cc1[C@@H](NC(=O)C(F)(F)F)CC2	inactive	–	–	–
COc1cc2c(c(OC)c1OC)-c1ccc(OC)c(=O)cc1[C@@H](N(C)C(C)=O)CC2	–	0.4	3	Toxicity (Mus musculus [12]): 3.6 µM/kg
COc1cc2c(c(OC)c1OC)-c1ccc(OC)c(=O)cc1CC=C2	–	15.9	–	LD50 at 168 h [3]: ~300 µmol/kg; Toxicity (Mus musculus [4]): 29.4 µM/kg
COc1cc2c(c(OC)c1OC)-c1ccc(OC)c(=O)cc1[C@H](NC(C)=O)CC2	–	–	–	Toxicity (Mus musculus [13]): 122.6 µM/kg
COc1cc2c(c(O)c1OC)-c1ccc(OC)c(=O)cc1[C@@H](NC(C)=O)CC2	–	86	103.9	Toxicity (Mus musculus [14]): >520 µM/kg
COc1cc2c(c(OC(C)=O)c1OC)-c1ccc(OC)c(=O)cc1[C@@H](NC(C)=O)CC2	inactive	–	46.8	Toxicity (Mus musculus [14]): 205.9 µM/kg
